# ChEMBL document CHEMBL4513216, “Probing the Open Global Health Chemical Diversity Library for Multistage-Active Starting Points for Next-Generation Antimalarials” (ACS Infect Dis, 2020)
# Assay: Toxicity liver stage against HepG2, at 10uM
# Assay type: cell-based
# Parameters: test concentration 10 uM, cell line HepG2-A16-CD81EGFP
# Conditions: human, HepG2-A16-CD81EGFP cells; read-out: INHIBITION
# How it was run: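 Uninfected HepG2-A16-CD81EGFP cells, 3 × 10^3 per well, 1536-well, plated on prespotted compound at 10 μM final, parasite-free screening media added to match infected plates; puromycin 10 μM positive, DMSO 0.5% negative; run in parallel with 48 h PbLuc assay at 37 °C, 5% CO2; viability by CellTiter-Glo luminescence, normalized to controls.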
row,Structure (SMILES),cytotoxicity at 10 µM [%]
1,CC(=O)N1CCN(C(=O)NC(C)C)CC2(CC(=O)N(C)C2)C1 (configuration not stated),-4.13
2,c1cnc(NCc2noc3c2CN(c2cnccn2)CC3)nc1,0.774
3,O=C(c1ccc[nH]1)N1CCCC(c2cc(C(F)(F)F)[nH]n2)C1 (configuration not stated),2.04
4,CC(C)CN(C(=O)Nc1cccc(C(=O)N(C)C)c1)C1CC1,-15.2
5,O=C(O)CSc1nc(-c2ccc3c(c2)CCC3)n[nH]1,1.88
6,O=C(C1=COCCO1)N1CC(Oc2nc3c(Cl)cccc3s2)C1,38.2
7,Cc1nccn1CCN1C(=O)CC2(CCCC2)CC1=O,-2.11
8,O=C(COc1ccccc1Br)N1CCOc2ccncc21,5.13
9,CCn1cnnc1CNC(=O)N1CCN(c2ccc(OC)cc2)CC1,-1.62
10,Cc1cncc(C(=O)N2CC[C@@H]3[C@H]2CCC(=O)N3CCN(C)C)c1,-4.84
11,O=S(=O)(c1cncc(F)c1)N1CCC2(CCOC2)C1 (configuration not stated),-0.872
12,O=C1CCCN1CC1CN(C(=O)C2CCOCC2)Cc2nccn2C1 (configuration not stated),3.33
13,Cc1nc[nH]c1-c1nccn1-c1cccc(CN2CCCC2)c1,4.36
14,Cc1cc(CN2CCc3nn(C)c(=O)cc3C2)on1,-8.17
15,Cn1cnnc1SCC(=O)N1C[C@@H]2CC[C@H]1CN(Cc1cccnc1)C2,-2.82
16,COCC1CN(Cc2ccoc2)Cc2nnn(C)c21 (configuration not stated),-3.73
17,Cc1noc(C)c1CNC(=O)Nc1ccc(N2CCSCC2)cc1,-1.61
18,CCC1CNCc2cc3c(C)ccc(C)c3nc2O1 (configuration not stated),-4.22
19,Cc1cnn(CC2CCCN2C(=O)c2ccc3cc[nH]c3c2)c1 (configuration not stated),0.409
20,COc1cc(CNC(C)c2nnc3n2CCC3)cc(OC)c1 (configuration not stated),-41.7
21,CCOC(=O)[C@@H]1[C@@H](c2ccccc2)CN2CCN(C(=O)C3CC3)C[C@H]12,-0.973
22,CCn1cc(CN2CCC(O)(Cn3ccc4ncccc43)CC2)cn1,-16.3
23,Cc1nc(CN2CCCN(C(=O)c3cnccn3)CC2)cs1,-9.51

row,Structure (SMILES),cytotoxicity at 10 µM [%]
1,CCC(C)(NC(=O)CCN1CCOC1=O)C(=O)OC (configuration not stated),-16
2,Cc1ccc(CS(=O)(=O)CC(=O)NCCCOC(C)C)cc1,-2.9
3,Cc1noc(C)c1CN1CCCC1C(=O)OCc1ccccc1 (configuration not stated),3.23
4,CC1Oc2c(cccc2C(=O)N2CCN(CC(C)(C)O)CC2)NC1=O (configuration not stated),-8.9
5,Cc1ncc2c(n1)CN(c1ncnc3[nH]ccc13)CC2,-8.92
6,OC1(CN2CCCC2)COCCN(c2ncnc3[nH]ccc23)C1 (configuration not stated),10.7
7,Cc1cccn2c(=O)cc(OC(=O)c3ccccc3Cl)nc12,10.7
8,COc1ccc(Br)cc1CCC(=O)N1CCC(O)CC1,-1.96
9,Cc1cccc(NC(=O)[C@@H]2CCCN2Cc2ccc(C#N)cc2F)n1,-5.64
10,CC(C)(C)c1n[nH]c(C2CN(CCNC3CCCCC3)CCO2)n1 (configuration not stated),6.86
11,Cc1ccc2cc(C3(O)CCN(C)CC3)ccc2n1,-0.432
12,CSc1ccc(C(=O)N2CC(=O)N(Cc3ccccc3)CC(O)C2)cc1 (configuration not stated),-0.426
13,c1cc(CN2C[C@@H]3OCCN(CC4CC4)[C@@H]3C2)n[nH]1,-109
14,Cc1nn(CCNC(=O)c2cc(C3CC3)[nH]n2)c(C)c1Cl,-3.73
15,O=C(c1ncncc1Cl)N1CCN(c2ccc(Cl)cc2)CC1,-2.72
16,Cc1cc(N2CCC(NS(C)(=O)=O)CC2)nc(C(C)C)n1,-3.36
17,OCC(O)CN(CCN1CCOCC1)Cc1ccco1 (configuration not stated),-4.7
18,NCc1cnn(-c2ccccc2C(=O)N2CCCC(C(N)=O)C2)c1 (configuration not stated),1.2
19,CN(CC1(O)CCCC1)C(=O)c1cccc(Nc2cnccn2)c1,-4.27
20,CCC(C)[C@H](N)c1nnc(SCC(=O)Nc2cc(C)ccc2C)o1 (some centres not stated),-12.7
21,CC(=O)NCC(Cc1cccc(F)c1)n1cccc1 (configuration not stated),-5.36
22,CC(C)NC(=O)N1Cc2nccn2CC(CN2CCCC2)C1 (configuration not stated),-75.8
23,CC(=O)N1CCN(CC2CCOc3ccccc3C2)CC1 (configuration not stated),7.68

row,Structure (SMILES),cytotoxicity at 10 µM [%]
1,CN(C(=O)CNC(=O)CC(C)(C)C)C1CCN(c2ccccn2)CC1,13.9
2,CCC(C)C(=O)NCc1cc(Br)c(OC)c(OC)c1 (configuration not stated),2.42
3,CNS(=O)(=O)CCCN1CCCN(Cc2ccccc2)CC1C (configuration not stated),9.77
4,COC1CCN(C(=O)Nc2cc(C(F)(F)F)c[nH]c2=O)CC1,4.1
5,CCC(CO)N(Cc1cccnc1)C(=O)c1ccncc1F (configuration not stated),2.59
6,Cc1ncsc1C(=O)N(Cc1ccccn1)C1CC1,-11.2
7,CNS(=O)(=O)c1cccc(CNC(=O)c2c(C)oc(C)c2C)c1,-1.3
8,O=C(CCNS(=O)(=O)c1ccc(Cl)cc1)NCc1ccoc1,-11.8
9,CCS(=O)(=O)N1CCC[C@]2(C(=O)N(C)C)CN(c3ncccn3)C[C@@H]2C1,-3.26
10,Cc1nc(NS(=O)(=O)c2cc(C)c(Br)cc2C)no1,5.42
11,COCCC1(CO)CCCN(Cc2ccc(C(F)(F)F)cc2)C1 (configuration not stated),-153
12,CN(C)c1ccc(CNC(=O)NCCc2cccs2)cn1,-2.8
13,CCC1c2ccsc2CCN1C(=O)NCCc1ccccn1 (configuration not stated),-12.4
14,CCn1cc(NC(=O)NCC(O)COc2ccccc2)cn1 (configuration not stated),-8.6
15,CNc1cc(N2CCCC2CNCc2ccccn2)ncn1 (configuration not stated),7.31
16,CN(CCN1CCOCC1)C(=O)C1(c2ccc(F)cc2F)CCC1,-6.68
17,Cc1nc(N2CCCC2)nc2c1CCN(C(=O)CC1CCCC1)CC2,0.457
18,O=C(NCC1CC1)C1CN(C(=O)c2ccncc2)CC12CCOCC2 (configuration not stated),0.381
19,OCCn1nnnc1Cc1ccc(Br)cc1,1.54
20,CCCS(=O)(=O)NC(C)c1cccc(-n2cccn2)c1 (configuration not stated),3.65
21,O=C(NC1CCN(c2ccccc2Br)C1)c1c[nH]nn1 (configuration not stated),-17.9
22,CS(=O)(=O)c1ccc(C(O)CN2CCC(c3ccn[nH]3)CC2)cc1 (configuration not stated),-12.1
23,CN(CC(=O)NCC(F)(F)F)C(=O)c1ccc(C(=O)OC(C)(C)C)cc1,0.68

row,Structure (SMILES),cytotoxicity at 10 µM [%]
1,Cc1cnc(C)c(N2CCC(c3nnc(CN(C)C)n3C3CC3)CC2)n1,-0.918
2,CCN1CCOC(CNCc2ccccc2OCc2cccnc2)C1 (configuration not stated),-13.1
3,Cc1ccc(NS(=O)(=O)c2cnn(Cc3ccccc3)c2)c(C(=O)O)c1,-2.41
4,CC(C)(CNC(=O)CCCOc1cccc(F)c1)C(N)=O,-6.54
5,Cc1nc(CN2C[C@@H](NS(=O)(=O)N(C)C)[C@H](C(C)C)C2)cs1,-6.04
6,COCCc1noc(CN2CCCC(Cn3nc(C)nc3C)C2)n1 (configuration not stated),-6.41
7,Cc1ccnc(C(=O)N2C[C@@H]3CN(S(C)(=O)=O)CCO[C@@H]3C2)c1,-3.92
8,Cn1cnc2c(-c3ccccc3)nc(C3CCNCC3)cc21,-109
9,Cn1cc(C(C)(O)CNC(=O)c2ccc(Br)s2)cn1 (configuration not stated),-52.7
10,COC(=O)CN(CC1CCOC1)C1CC1 (configuration not stated),-24.3
11,CCN1CCN(c2nc(C(C)C)nc3c(C)nn(CC)c23)CC1,-12.6
12,O=C(CC1CC1)N1CCC2(CCCN(c3ncccn3)C2)CC1,-71
13,Cc1cc(C(=O)NC2CCN(c3nnc(C)c(C)c3C#N)CC2)no1,-2.12
14,COC(=O)C1CCN(C(=O)Cn2ccc(-c3ccc(F)cc3)n2)CC1,-5.31
15,Cc1cc(OCC(=O)NS(=O)(=O)c2cccnc2)ccc1Cl,0.544
16,O=C(NCCc1ccc(Cl)s1)NCc1nnc2n1CCCC2,-2.45
17,CC(NCc1ccccc1Cl)c1ccc2[nH]c(=O)[nH]c2c1 (configuration not stated),-9.7
18,CC(C)(C)C(=O)N1C[C@@H](F)[C@@H](OCc2nc3ncccc3[nH]2)C1,2.97
19,O=C([C@H]1CCCO1)N1CCC2(CC1)C(=O)N(CC1CC1)c1ccccc12,8.5
20,CCc1cc(C(=O)N2Cc3ccccc3OC3(CCOCC3)C2)on1,-9.54
21,Cn1nc(C#N)c2c1CN(C(=O)c1ccsc1)CCC2,-126
22,CN(C(=O)c1ccc[nH]1)C1CCC(NC(=O)OC(C)(C)C)CC1 (configuration not stated),-11.9
23,COc1c(F)ccc(C(=O)N2CC[C@H](CO)[C@@H](O)C2)c1F,-3.85

row,Structure (SMILES),cytotoxicity at 10 µM [%]
1,CN1CCCC1c1ccnc2nccn12 (configuration not stated),6.84
2,CC(C)c1nccn1C(C)C(=O)N1CCN(S(C)(=O)=O)CC1 (configuration not stated),-4.32
3,CCOC[C@@H]1CC[C@H]2[C@H](CCN2S(=O)(=O)Cc2ccccc2)O1,2.84
4,O=C(c1ncccn1)N1CCC2(CC1)COC(COc1ccccn1)C2 (configuration not stated),-1.96
5,CCN(Cc1nc(COC)no1)Cc1cc2ccc(F)cc2[nH]c1=O,2.03
6,CCn1nc(CC(C)C)cc1C(=O)NCCCOC,-18.8
7,N#Cc1cccc(CNc2cc(CO)ccc2Cl)c1,11.5
8,CC(=O)Nc1nc(C(=O)NCCOc2ccccc2F)cs1,-6.19
9,N#Cc1cccnc1NCCc1cc(F)cc2c1OCOC2,19.5
10,Nc1cc(N2CCOCC(Cc3ccc4[nH]ccc4c3)C2)ncn1 (configuration not stated),-5.69
11,CCN(CC)CCn1ccnc1-c1[nH]cnc1C,-8.88
12,COC1COC2(CCN(S(=O)(=O)c3ccc(F)cc3)CC2)C1 (configuration not stated),-95.9
13,CC(C)Cc1cc(C(=O)N2CCC(N3CCCC3)CC2)cc(O)n1,4.64
14,c1cnn(CC2CN(CCc3ccncc3)CCO2)c1 (configuration not stated),2.74
15,Cn1cnc2c1C(COCC1CC1)CN(C(=O)Cc1ccsc1)C2 (configuration not stated),-2.67
16,CN(C(=O)Cn1nc(-c2ccccc2)ccc1=O)C1CCS(=O)(=O)C1 (configuration not stated),1.82
17,Cc1cc2cc(CNC3CCN(S(C)(=O)=O)CC3)oc2cc1C,-0.779
18,CN(C)Cc1ccccc1CN(C)C(=O)c1ccoc1,-11.8
19,CCc1noc(CC)c1CNC(=O)Nc1cccc([S+](C)[O-])c1 (configuration not stated),13.4
20,Cc1cc(C2CCCN2C(=O)NCc2cccc(F)c2)on1 (configuration not stated),24.8
